Columns and labels:
Type in all cases: cell-based
[1] = molecular target: T1, Bile acid receptor (Homo sapiens) (UniProt Q96RI1); assay: Agonist activity at FXR in human HepG2 cells assessed as induction of BSEP mrNA expression at 10 uM by quantitative PCR method
T1 sequence (whole entry): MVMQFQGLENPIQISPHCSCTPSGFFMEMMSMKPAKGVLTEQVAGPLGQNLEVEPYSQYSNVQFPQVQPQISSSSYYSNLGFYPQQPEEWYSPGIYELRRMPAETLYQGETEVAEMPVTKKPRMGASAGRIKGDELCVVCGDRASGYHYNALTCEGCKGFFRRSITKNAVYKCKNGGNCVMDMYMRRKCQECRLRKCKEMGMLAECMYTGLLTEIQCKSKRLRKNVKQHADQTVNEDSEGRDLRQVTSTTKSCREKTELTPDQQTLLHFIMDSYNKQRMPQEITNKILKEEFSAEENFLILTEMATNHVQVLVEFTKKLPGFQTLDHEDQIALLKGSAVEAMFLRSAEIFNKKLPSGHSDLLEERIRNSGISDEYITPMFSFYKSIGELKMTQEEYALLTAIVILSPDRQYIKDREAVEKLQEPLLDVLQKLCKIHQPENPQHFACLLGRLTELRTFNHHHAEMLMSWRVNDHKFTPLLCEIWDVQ
Procedure, shortened: (§1)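 HepG2 cells were seeded at 2 × 10⁶ per well. After 24 h they were switched to MEM with 1% charcoal-stripped FCS, and 24 h later dosed with compound (0.1, 0.3, 1, 3, 10 μM; 0.1% DMSO final) for 24 h. Total RNA was reverse transcribed and analysed by qPCR, GAPDH-normalized, ΔΔCt method. Samples were run in duplicate in ≥4 independent experiments.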

[2] = molecular target: T1, Bile acid receptor (Homo sapiens); assay: Agonist activity at FXR in human HepG2 cells assessed as induction of BSEP mrNA expression at 1 uM by quantitative PCR method; procedure, shortened: as §1
[3] = test system: HepG2; assay: Cytotoxicity against human HepG2 cells assessed as compound concentration causing reduction in cell viability by WST1 assay
Procedure, shortened: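 WST-1 viability in HepG2 cells (3 × 10⁴ per well) in DMEM with 1% FCS, after 48 h exposure to 1, 10, 30 and 100 μM compound. Controls were Revlotron 100 μM (positive) and zileuton 100 μM or DMEM/1% DMSO (negative). WST reagent was added for 45 min and absorbance read at 450/620 nm; untreated set as 100%. Three repeats in triplicate.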

[4] = molecular target: T1, Bile acid receptor (Homo sapiens); assay: Agonist activity at FXR in human HepG2 cells assessed as induction of BSEP mrNA expression at 3 uM by quantitative PCR method; procedure, shortened: as §1
[5] = molecular target: T2, Bile acid receptor (Homo sapiens, UniProt Q96RI1); assay: Agonist activity at human FXR expressed in human HeLa cells assessed as receptor activation by BSEP promoter-driven firefly luciferase reporter gene assay; settings: read-out: EC50
T2 sequence (Q96RI1 whole entry): T1 sequence (whole entry)

[6] = molecular target: T1, Bile acid receptor (Homo sapiens); assay: Agonist activity at FXR in human HepG2 cells assessed as induction of SHP mrNA expression at 1 uM by quantitative PCR method; procedure, shortened: as §1

Q: Which results are given for `COc1ccc(C(=O)Nc2cccc(C(=O)O)c2)c(NC(=O)c2ccc(C(C)(C)C)cc2)c1`?
A: Activity [1]: 308%; Activity [2]: 319%; Activity [3]: >= 30 uM; Activity [4]: 326%; EC50 [5]: 8 nM; Activity [6]: 181%
